Screening data as filed in PubChem.
FN deposition inh – fibronectin deposition inhibition; AH1F fibroblasts, Alexa488-fibronectin deposition fluorescence, overnight; inhibition, % at 12.6 µM; 350,000 tested, 0.086% active;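 active means mean inhibition across replicates of 30% or more, regardless of how many single replicates reach that level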;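 further: positive control wells lacked labelled fibronectin entirely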
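Material: AH1F fibroblasts assembling fluorescent fibronectin matrix; amount: 10000 AH1F cells/well; medium: DMEM, 2% serum; reagent: Alexa488-fibronectin, 24 nM final in well; dosing: single compound dose, delivered by pin transfer; incubation: 1 h adhesion, overnight exposure; detection: fluorescence after three HBSS washes, excitation 485 nm, emission 525 nm; measure: fibronectin deposition inhibition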
TROY signal inh – blocks TROY-dependent signaling in reporter cells; Q293 LMP1-TROYcd NF-kB luciferase reporter, 4 h; inhibition, % at 10 µM; 360,000 tested, 0.98% active; AID 1347056;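 active means compounds whose plate-normalised and pattern-corrected inhibition of the luciferase reporter signal at the single screening dose is 50% or more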
XiGFP reactiv – activators of X-chromosome reactivation in mouse fibroblasts; activation, % at 7.58 µM; 360,000 tested, 0.055% active; XiGFP mouse fibroblasts, % GFP-positive cells imaging, 3 d; cells co-treated with 5-aza-dC sensitizer; scaled so ellipticine positive control = 100%; AID 743238;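 active means mean normalized replicate activation at least 10% and every replicate at or above 10%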;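 further: 0% = median of on-plate neutral control wells and 100% = ellipticine 6 µM median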
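Schedule: 3 d treatment, 15 min room-temperature fixation; system: 68-5-11 XiGFP fibroblast line; buffer or medium: DMEM plus 5-aza-dC sensitizer; control set: ellipticine 6 µM positive control; compound: one concentration, pinned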
EWS-Fli block – blocks EWS/Fli oncoprotein-driven transcription | A673 NR0B1-luciferase reporter, viability-normalised | inhibition, % at 12.6 µM | 350,000 tested, 0.67% active | AID 651661;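 active means mean inhibition of at least 50% after viability correction, with every replicate also passing that limit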;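 further: firefly luciferase signal divided by Alamar Blue viability fluorescence both relative to DMSO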
TWEAK Fn14 block – blocks TWEAK-Fn14 interaction in a reporter cell assay | TWEAK-stimulated Fn14 reporter cells, luciferase luminescence, 8 h | inhibition, % at 10 µM | AID 1159606 | 360,000 tested, 2% active; in the data active means inhibition above about 50%
LGR2 inh – Drosophila LGR2 receptor signaling inhibition; AID 720647; HEK293 LGR2, CRE-luciferase, bursicon-stimulated, 4 h; 380,000 tested, 0.35% active; inhibition, % at 9.99 µM;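 active means drop in luminescence signal, shown as inhibition above about 50% in the replicate tests, limit read from the data, passing the limit was not always enough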;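 further: agonist challenge used bursicon conditioned medium at about half maximal strength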
* = called active by the depositor; ? = inconclusive; / = no result given. The list is not random: actives were taken first. Their share in the collection is about 2.3%.

SMILES	FN deposition inh	TROY signal inh	XiGFP reactiv	EWS-Fli block	TWEAK Fn14 block	LGR2 inh
Oc1c(N=Nc2nn[nH]n2)ccc2ccccc12	2	24	0	-24	52*	-13
COc1cccc(Cn2c(N)c(C#N)c3nc4ccccc4nc32)c1OC	5	65*	/	/	18	/
Cc1ccc(S(=O)(=O)Nc2ccc3c(c2)C(=O)N([C@@H](C)CO)C[C@H](C)[C@H](CN(C)C(=O)CCC(F)(F)F)OCCCC[C@H](C)O3)cc1	-5	/	0	-2	/	3
Cc1cc(C(C)(C)C)cc(S(=O)(=O)NCCO)c1C	/	/	/	/	85*	/
CCC(=O)N1CCC2(CC1)CN(Cc1cc(F)ccc1F)[C@@H](CO)c1[nH]c3cc(OC)ccc3c12	/	/	0	8	/	-2
Clc1ccc(-c2nnc(CSc3nnc(-c4cccs4)n3Cc3ccccc3)o2)cc1	2	48	0	17	64*	20
COc1cccc(NC(=O)c2ccc3c(c2)OCO3)c1	3	1	0	-21	22	-29
COc1ccc(-c2sc3ccc(N4CCOCC4)cc3c2C#CC2(O)CCCCC2)cc1	-5	-11	0	24	3	-5
CCN(CC)CCOC(=O)c1ccc(NC(=O)CCCN2C(=O)S/C(=C/c3ccc(OC)cc3)C2=S)cc1	/	45	/	/	73*	/
Cc1cc(=O)[nH]c(SCC(=O)Nc2cccc3ccccc23)c1C#N	/	52*	/	12	15	/
O=C(C1CCCC1)N1CC(=O)N2[C@H](CO)[C@H](c3ccc(-c4ccccc4F)cc3)[C@@H]2C1	2	/	0	-5	/	-13
CCC(=O)Nc1ccc2c(c1)C(=O)N(C)C[C@H](OC)[C@@H](C)CN(Cc1cccc(F)c1)[C@H](C)CO2	10	/	0	7	/	6
CN1CCC(OC(=O)c2cc3cc(Cl)cc(Cl)c3oc2=O)CC1	-2	6	0	17	77*	16
CCOC(=O)N=Nc1c2ccccc2c2nc3no[nH]c3nc12	/	66*	0	54*	90*	101*
Cc1ccc2c(c1)/C(=C/c1ccccc1F)C(=O)N2	-5	-29	0	6	11	8
Cc1ccc(NC(=O)Cc2cc(C(=O)O)c3ccccc3n2)c(C)c1	-1	43	0	13	52*	19
CCCN1CCC(=O)N([C@H](CSc2ccc(C)cc2)c2ccccc2)CC1	-5	50*	0	-82	37	/
COc1ccc(C(=O)Nc2nnc(-c3cccs3)s2)cc1	/	7	/	/	55*	?
COc1ccccc1-c1cc(C(F)(F)F)nc(S(C)(=O)=O)n1	/	53*	/	/	19	/
CN(C(=O)COC(=O)c1cc(-c2ccc(Cl)s2)nc2ccccc12)C1CCS(=O)(=O)C1 (stereo unspecified)	-13	-18	0	-17	0	-13
COc1ccc(-c2onc3ccc(Br)cc23)cc1	0	-20	0	/	5	14
COC(=O)/C(C#N)=C/c1ccc(OC(=O)c2ccccn2)cc1	/	-18	0	52*	-3	7
O=C(C[C@@H]1CC[C@H]2[C@@H](COC[C@@H](O)CN2Cc2cccc(Cl)c2)O1)NCC1CCCCC1	8	/	0	16	/	37
Cc1cc(C)c2oc(C(=O)Nc3ccc(S(=O)(=O)Nc4nccs4)cc3)cc(=O)c2c1	3	1	0	-8	73*	-14
CN(C)CC(=O)N1CC2(C1)[C@@H](c1ccccc1)[C@@H](CO)N2C(=O)C1CC1	0	/	0	2	/	18
SMILES	FN deposition inh	TROY signal inh	XiGFP reactiv	EWS-Fli block	TWEAK Fn14 block	LGR2 inh
CCn1nc([N+](=O)[O-])c(C(C#N)c2nc3ccccc3n2C)c(Cl)c1=O (stereo unspecified)	2	9	0	13	69*	3
Clc1ccc(CNc2ncccn2)cc1	2	13	0	2	72*	9
O=C1C(C=NCCCN2CCOCC2)=C(O)c2ccccc21	/	58*	/	/	21	/
CCCNC(=O)[C@@H]1[C@@H](CO)[C@@H]2Cn3c(ccc(-c4cccnc4)c3=O)[C@@H]2N1Cc1cocn1	/	/	0	-3	/	2
C[C@@H]1CN([C@@H](C)CO)S(=O)(=O)c2ccc(-c3ccncc3)cc2O[C@@H]1CN(C)C(=O)CN(C)C	-9	/	0	-9	/	-16
CCc1ccc2[nH]c(=O)c(CN(CCN3CCCC3)C(=O)NC3CCCCC3)cc2c1	/	/	/	/	85*	/
CC(C)NC(=O)Nc1ccc2c(c1)C(=O)N([C@@H](C)CO)C[C@H](C)[C@@H](CN(C)Cc1ccc(C(=O)Nc3ccccc3N)cc1)O2	-7	/	0	2	/	-4
C[C@H](CO)N1C[C@H](C)[C@H](CN(C)Cc2ccc(F)cc2)Oc2ncc(C#Cc3cccnc3)cc2C1=O	/	/	0	-11	/	19
Oc1ccc(Nc2nc(NCC3CCCO3)c3ccccc3n2)cc1 (stereo unspecified)	/	-42	/	/	8	/
O=C(Nc1ccc(C(F)(F)F)cc1)N[C@@H]1CC[C@@H](CCn2cc(C3(O)CCCC3)nn2)O[C@H]1CO	/	/	0	1	/	3
Cc1cccc(NC(=O)Nc2ccc(S(=O)(=O)Nc3onc(C)c3C)cc2)c1	37*	-40	0	-65	-18	-14
Cc1ccc(NC(=O)CSc2nccn(-c3ccc4c(c3)OCCO4)c2=O)cc1	0	35	0	-14	25	-7
O=C(CCCSc1nc2ccccc2[nH]1)N1CCN(c2ccc([N+](=O)[O-])cc2)CC1	/	37	/	/	50*	/
CC(/C=N/n1c(-c2cccnc2)n[nH]c1=S)=C\c1ccccc1	1	19	/	/	6	/
COc1ccc(S(=O)(=O)N(CCCN2CCCC2=O)Cc2cc3cc(C)c(C)cc3[nH]c2=O)cc1	/	14	/	/	94*	/
Cc1cc2ncc(-c3ncc(C(F)(F)F)cc3Cl)cn2n1	/	44	/	54*	84*	/
CO[C@H]1CN(C)C(=O)c2cc(NC(=O)C3CC3)ccc2OC[C@H](C)N(C(=O)C2CCCCC2)C[C@@H]1C	0	/	0	/	/	8
